The list is not random: actives were taken first. Their share in the collection is about 5.8%.
KDM4C inh – KDM4C (human) demethylase inhibition | 96,000 tested, 0.15% active | Q9H3R0 | GST-KDM4C 2-372, H3K9me3 peptide, LANCE TR-FRET | inhibition, % at 12.5 µM;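 active = mean replicate inhibition above about 25%, with at least 55% of replicates also reaching it, limit read from the data, passing the limit was not always enough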
Target sequence (Q9H3R0 2-372 limits assumed): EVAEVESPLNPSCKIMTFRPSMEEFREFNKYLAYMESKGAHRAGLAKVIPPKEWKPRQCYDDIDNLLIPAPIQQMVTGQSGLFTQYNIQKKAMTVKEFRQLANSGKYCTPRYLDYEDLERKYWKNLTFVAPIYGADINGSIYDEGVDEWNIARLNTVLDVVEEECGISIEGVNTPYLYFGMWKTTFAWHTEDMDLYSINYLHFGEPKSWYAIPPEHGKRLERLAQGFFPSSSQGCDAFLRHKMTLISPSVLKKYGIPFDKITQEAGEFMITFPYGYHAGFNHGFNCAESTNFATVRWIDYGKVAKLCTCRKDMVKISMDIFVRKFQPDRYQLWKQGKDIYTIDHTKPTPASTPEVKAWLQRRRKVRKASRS
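Material: N-terminal GST-fused human GASC-1 (KDM4C) fragment, residues 2-372. Input: 10 nM enzyme. Incubation: enzyme reaction 30 min, then detection 60 min, both room temperature. Doses: one test concentration per compound. Read-out basis: inhibition from TR-FRET ratio decrease. Detection: LANCE TR-FRET, excitation 340 nm, emissions 618 and 671 nm.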
IDH1 mut inh – IDH1 R132H (human) inhibition | O75874 | IDH1 R132H reductase, diaphorase/resazurin fluorescence, 60 min | inhibition, % at 10 µM | 70,000 tested, 0.18% active | AID 624101; in the data active = inhibition above about 34%;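 also: 0% = DMSO and 100% = no enzyme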
Pf Dd2 growth – blocks growth of Plasmodium falciparum Dd2 parasites. P. falciparum Dd2 growth, SYBR Green, 72 h; hits give low values. activity change, % at 10 µM. 94,000 tested, 2.3% active; in the data active = activity change below about -80%
T cruzi growth – blocks T. cruzi growth in NIH3T3 culture; T. cruzi beta-gal in NIH3T3, GalScreen luminescence, 90 h; inhibition, % at 8.34 µM; 77,000 tested, 5.9% active; AID 624255;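 active = mean inhibition above about 93%, with at least 55% of replicates each passing it, limit read from the data, passing the limit was not always enough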
An asterisk follows results filed as active; ? = inconclusive; · = no result shown; ! = not confirmed by another sample.

SMILES | KDM4C inh | IDH1 mut inh | Pf Dd2 growth | T cruzi growth
C[C@@H]1CCCCO[C@H](CN(C)Cc2ccc(C(=O)Nc3ccccc3N)cc2)[C@@H](C)CN([C@H](C)CO)C(=O)c2cc(NS(=O)(=O)c3cccs3)ccc2O1 | -1 | 0 | -87* | 53
O=C(C[C@@H]1C=C[C@H](NS(=O)(=O)c2ccc(F)cc2)[C@H](CO)O1)N1CCC(Cc2ccccc2)CC1 | -3 | 0 | 17 | 42
CCCNC(=O)N1[C@H](CO)[C@H](c2ccc(-c3ccc(C#N)cc3)cc2)[C@@H]1CNC | -1 | · | -84* | ·
Cc1ccc(-c2ccc(C3[C@@H]4CN(Cc5cccnc5)C[C@H]3N4)cc2)cc1 (some centres not stated) | 2 | · | -91*! | ·
CCC(=O)N1CCC2(CC1)CN(S(=O)(=O)c1ccccc1)[C@@H](CO)c1[nH]c3cc(OC)ccc3c12 | 1 | · | -92* | ·
C[C@@H]1CCCCO[C@H](CN(C)C)[C@H](C)CN([C@H](C)CO)C(=O)c2cc(NC(=O)Nc3cccc4ccccc34)ccc2O1 | 0 | -14 | -86* | 79
N#Cc1cccc(-c2ccc3c(c2)[C@H]2[C@H](CCN2Cc2ccc4c(c2)OCO4)[C@H](CO)N3)c1 | 0 | · | -71 | 46
C[C@@H]1CCCCO[C@H](CN(C)Cc2ccc(C(F)(F)F)cc2)[C@H](C)CN([C@@H](C)CO)C(=O)c2cc(NC(=O)c3ccccc3)ccc2O1 | -2 | · | -85* | 67
O=C1CN(S(=O)(=O)Cc2ccccc2)C[C@@H]2[C@H](c3ccc(C#Cc4ccccc4)cc3)[C@H](CO)N12 | -2 | · | -37 | ·
C[C@@H]1CN([C@@H](C)CO)C(=O)Cc2cc(NS(=O)(=O)c3ccc(Cl)cc3)ccc2O[C@@H]1CN(C)Cc1ccc(C(=O)Nc2ccccc2N)cc1 | 3 | 0 | -82* | ·
C[C@@H]1CN([C@@H](C)CO)C(=O)c2cc(-c3cccnc3)cnc2O[C@H]1CN(C)C | 0 | -2 | 26 | -39
C/C=C/c1ccc2c(c1)[C@H]1[C@H](CCN1C(=O)c1ccc(F)cc1)[C@H](CO)N2 | 0 | · | -89* | ·
CCCC#Cc1ccc([C@H]2[C@@H](CO)N(C(C)=O)[C@@H]2CNC(=O)C2CC2)cc1 | 2 | · | -26 | ·
CO[C@H]1CN(C)C(=O)c2ccc(NC(=O)c3ccc(-c4ccccc4)cc3)cc2OC[C@@H](C)NC[C@@H]1C | -2 | 0 | -92* | -32
O=C(c1cccc(F)c1)N1CC[C@H]2[C@H](CO)Nc3ccc(C#Cc4cccc(F)c4)cc3[C@H]21 | -7 | · | -84* | ·
CCCNC(=O)N1CC2(CN(Cc3ccc(OC)cc3)C2)c2c(n(C)c3cc(OC)ccc23)[C@H]1CO | -1 | · | -81* | ·
C[C@H]1CN([C@@H](C)CO)S(=O)(=O)c2ccc(-c3ccccc3)cc2O[C@@H]1CN(C)Cc1cccnc1 | -3 | · | -34 | 116*
C[C@H]1CN([C@@H](C)CO)C(=O)Cc2cc(NC(=O)CCCCCC(=O)Nc3ccccc3N)ccc2O[C@H]1CN(C)S(=O)(=O)c1ccc(Cl)cc1 | 0 | · | -94* | 59
C[C@@H]1CN([C@H](C)CO)C(=O)c2cc(NC(=O)Nc3cccc4ccccc34)ccc2O[C@@H](C)CCCCO[C@@H]1CN(C)S(=O)(=O)c1ccc(F)cc1 | 0 | · | -87* | 8
C[C@H](CO)N1C[C@H](C)[C@@H](CN(C)C(=O)Cc2ccccc2)OCc2ccccc2-c2c(n(C)c3ccccc23)C1=O | -1 | · | -81* | 60
COc1ccc(NC(=O)Nc2ccc3c(c2)C(=O)N([C@@H](C)CO)C[C@H](C)[C@H](CN(C)C(=O)Nc2ccc4c(c2)OCO4)OCCCC[C@@H](C)O3)cc1 | 0 | · | -82* | 44
C[C@@H]1CN([C@@H](C)CO)C(=O)c2cccc(NC(=O)Nc3ccc(F)cc3)c2O[C@@H]1CN(C)Cc1ccc(Cl)c(Cl)c1 | 4 | 1 | -45 | 29
C[C@H]1CCCCO[C@@H](CN(C)Cc2ccccc2)[C@@H](C)CN([C@@H](C)CO)C(=O)c2cc(NC(=O)Nc3ccc(C(F)(F)F)cc3)ccc2O1 | 1 | 0 | -86* | 82
N#C[C@@H]1[C@@H](c2ccc(-c3ccc(F)cc3)cc2)[C@@H](CO)N1C(=O)Cc1ccccc1 | -2 | 0 | -34 | 39
COc1ccc(CN(C)C[C@H]2OCCCC[C@H](C)Oc3ccc(NC(=O)Nc4ccc(OC)cc4)cc3C(=O)N([C@H](C)CO)C[C@@H]2C)cc1 | 1 | · | -1 | 42
SMILES | KDM4C inh | IDH1 mut inh | Pf Dd2 growth | T cruzi growth
COCC(=O)N1[C@H](C#N)[C@@H](c2ccccc2-c2ccccc2)[C@H]1CO | -1 | · | -93* | ·
CNC[C@@H]1Oc2ncc(Br)cc2C(=O)N([C@H](C)CO)C[C@H]1C | 0 | 1 | 26 | ·
COc1ccc(C#Cc2cnc3c(c2)C(=O)N([C@H](C)CO)C[C@H](C)[C@H](CN(C)S(=O)(=O)c2cccc(F)c2)O3)cc1OC | -4 | · | -87* | 53
C/C=C/c1ccc2c(c1)[C@H]1[C@H](CCN1C(=O)c1cccc(F)c1)[C@H](CO)N2 | 0 | · | -93* | ·
COc1ccc(NC(=O)N(C)C[C@@H]2Oc3c(NC(=O)c4nc5ccccc5s4)cccc3C(=O)N([C@@H](C)CO)C[C@H]2C)cc1 | -1 | 0 | -87* | 24
COc1ccc(C#Cc2ccc3c(c2)[C@H]2[C@H](CCN2C(=O)C2CCCCC2)[C@@H](CO)N3)cc1 | 0 | · | -55 | 84
O=C(C1CCOCC1)N1C[C@H]2[C@@H](c3ccccc31)[C@H](CO)N2C(=O)Cc1ccccc1 | 29* | · | -4 | 52
CN(C)C(=O)c1cccc(-c2ccc3c(c2)[C@@H]2[C@@H](CCN2C(=O)C2CC2)[C@H](CO)N3)c1 | 1 | · | -23 | 68
CCCN(C)C[C@@H]1OCCCC[C@@H](C)Oc2ccc(NS(=O)(=O)c3ccc(OC)cc3)cc2C(=O)N([C@@H](C)CO)C[C@@H]1C | 0 | -2 | · | ·
CCCNC(=O)N1CC2(CN(CC3CCOCC3)C2)c2c(n(C)c3cc(OC)ccc23)[C@H]1CO | 0 | · | -17 | ·
COc1ccc(NC(=O)N(C)C[C@H]2Oc3ccc(NS(=O)(=O)c4c(C)noc4C)cc3C(=O)N([C@@H](C)CO)C[C@@H]2C)cc1 | 1 | 0 | 20 | 39
N#CCCn1cc(CO)c(-c2ccc(Cl)cc2)n1 | · | -1 | · | ·
CCNC(=O)[C@@H]1[C@@H](CO)[C@@H]2Cn3c(ccc(-c4ccccc4)c3=O)[C@@H]2N1Cc1ccccc1 | 6 | · | 0 | 81
Cc1noc(C)c1NC(=O)N(C)C[C@H]1Oc2ccc(NC(=O)NC3CCCCC3)cc2C(=O)N([C@@H](C)CO)C[C@H]1C | -2 | 1 | 15 | 87
C[C@@H]1CN([C@@H](C)CO)C(=O)c2cc(C#Cc3ccccc3)cnc2O[C@H]1CN(C)C(=O)CCN1CCCCC1 | 0 | 0 | -88* | 57
CC(C)CC#Cc1ccc2c(c1)O[C@H](CN(C)C(=O)c1ccccc1F)[C@H](C)CN([C@@H](C)CO)S2(=O)=O | -1 | -1 | -44 | ?
N#C[C@H]1[C@@H](c2ccc(C#Cc3cccc(F)c3)cc2)[C@@H](CO)N1C(=O)C1CCCC1 | 2 | · | -15 | 93
Cc1cccc(C)c1NC(=O)CN(C1CCCCC1)S(=O)(=O)c1ccc(Cl)cc1 | · | 0 | · | ·
C[C@@H]1CCCCO[C@H](CN(C)Cc2ccncc2)[C@H](C)CN([C@H](C)CO)C(=O)c2cc(NC(=O)Nc3ccc(C(F)(F)F)cc3)ccc2O1 | 2 | · | -84* | 87

Screens: PubChem, Broad Institute
